Residues, ends and D or L forms follow the SMILES beside them. *: point of attachment. Boc = CC(C)(C)OC(=O)*
Legend:
[1] = Compound was tested in vitro for inhibition of [125I](Leu15)-HG-17 binding to isolated gastric mucosal cells.; type: tissue-based, Rattus norvegicus, Gastric mucosa
In short: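 Fundic mucosal cells, dispersed by collagenase/EDTA (about 45% parietal cells, 95% viable), were incubated at 5 × 10^6 cells/mL in Earle's medium without bicarbonate (10 mM Hepes, 0.2% BSA, pH 7.4). Incubation was with 20 pM [125I]-(Leu15)-HG-17 for 30 min at 37 °C across a range of peptide concentrations. Nonsaturable binding was taken with 1 × 10^-6 M unlabeled (Nle11)-HG-13. Quadruplicate determinations.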

[2] = system: Rattus norvegicus; assay: Compound was tested in vivo for activity against gastrin induced acid secretion in rat; agonist; type: functional, organism-based; conditions: filed as agonist
[3] = system: Rattus norvegicus; assay: Compound was tested in vivo for activity against gastrin induced acid secretion in rat; antagonist; type: functional, organism-based; conditions: filed as antagonist
In short: (§1)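 In anaesthetized rats, peptide in alkaline aqueous solution was given as an iv bolus at various doses together with 80 pmol (Leu15)-HG-17 (submaximal dose). pH was recorded for 40 min. For each dose, H+ output with peptide plus gastrin was divided by output with gastrin alone and expressed as percent inhibition.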

[4] = system: Rattus norvegicus; assay: Compound was tested in vivo for activity against gastrin induced acid secretion in rat.; type: functional; in short: as §1

IC50 [1] | SMILES | Activity [2] | Activity [3] | ED50 [4]
0.3 µM | CC(C)C[C@H](NC[C@H](Cc1c[nH]c2ccccc12)NC(=O)OC(C)(C)C)C(=O)N[C@@H](CC(=O)O)C(=O)N[C@@H](Cc1ccccc1)C(N)=O | Agonist | – | –
5 µM | CC(C)C[C@H](NC(=O)[C@H](Cc1c[nH]c2ccccc12)NC(=O)OC(C)(C)C)C(=O)N[C@H](CN[C@@H](Cc1ccccc1)C(N)=O)CC(=O)O | – | Antagonist | 15 mg/kg
0.25 µM | CC(C)C[C@@H](CN[C@@H](CC(=O)O)C(=O)N[C@@H](Cc1ccccc1)C(N)=O)NC(=O)[C@H](Cc1c[nH]c2ccccc12)NC(=O)OC(C)(C)C | – | Antagonist | 0.3 mg/kg
0.5 µM | CC(C)C[C@H](NC(=O)[C@H](Cc1c[nH]c2ccccc12)NC(=O)OC(C)(C)C)C(=O)N[C@@H](CC(=O)O)C(=O)N[C@@H](Cc1ccccc1)C(N)=O (Boc-WLDF-NH2) | Agonist | – | –
